These results are taken from ChEMBL document CHEMBL2151033, “Synthesis, biological evaluation and molecular modeling of 4,6-diarylpyrimidines and diarylbenzenes as novel non-nucleosides HIV-1 reverse transcriptase inhibitors” (Eur J Med Chem, 2012).

The test system of series [1] is Human immunodeficiency virus 1. The series is described as follows: Antiviral activity against wild type HIV1 3B infected in human MT4 cells assessed as inhibition of virus-induced cytopathic effect after 5 days by MTT assay. Type of series: functional, organism-based. Conditions: Human immunodeficiency virus 1, 3B, MT4, 120 h. A digest of the protocol: (§1)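 Infected and mock-infected MT-4 cells (6×10^5 cells/mL, exponentially growing, spun 5 min at 220 g and resuspended) were treated with serial 5-fold compound dilutions in triplicate. Virus stock at 100-300 CCID50 was added. After 5 days, viability was read spectrophotometrically by MTT at 540 and 690 nm using the median OD of three wells. EC50 is the concentration giving 50% protection from viral cytopathic effect.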

Series [2] in a line: Selectivity index, ratio of CC50 for human MT4 cells to EC50 for wild type HIV1 3B infected in human MT4 cells. Type of series: toxicity, cell-based. Conditions: read-out: Ratio CC50/EC50. A digest of the protocol:
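Selectivity index is CC50 in mock-infected MT-4 cells divided by EC50 against HIV-1 IIIB. Both come from the 5-day MTT assay run in parallel on infected and uninfected cells with serial 5-fold dilutions in triplicate.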

Series [3] deals with Human immunodeficiency virus 1. The series is described as follows: Ratio of nevirapine EC50 to compound EC50 for wild type HIV1 3B infected in human MT4 cells. Type of series: functional.
The subject of series [4] is Human immunodeficiency virus 2. The series is described as follows: Antiviral activity against HIV2 ROD infected in human MT4 cells assessed as inhibition of virus-induced cytopathic effect after 5 days by MTT assay. Type of series: functional, organism-based. Conditions: Human immunodeficiency virus 2, ISOLATE ROD, MT4, 120 h. Put shortly: as §1
Background: Cytopathic effects are the visible damage that an infection or toxin causes in cultured cells.

Series [5] in a line: Cytotoxicity against human MT4 cells assessed as decrease in cell viability after 5 days by MTT assay. Type of series: cell-based. Put shortly:
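Uninfected, mock-treated MT-4 cells (6×10^5 cells/mL) were exposed to serial 5-fold compound dilutions in triplicate wells, run alongside the infected series. After 5 days, MTT reduction was read at 540 and 690 nm using the median OD of three wells. CC50 is the concentration that reduces OD540 of the mock-infected control by 50%.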

Series [6] deals with Human immunodeficiency virus 1. In words: Ratio of delavirdine EC50 to compound EC50 for wild type HIV1 3B infected in human MT4 cells. Type of series: functional.
In series [7] the test system is Human immunodeficiency virus 1. The series is described as follows: Antiviral activity against HIV1 RES056 harbouring RT K103N/Y181C mutant infected in human MT4 cells assessed as inhibition of virus-induced cytopathic effect after 5 days by MTT assay. Conditions: Human immunodeficiency virus 1, RES056, MT4, 120 h. Type of series: functional, organism-based. A digest of the protocol:
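MT-4 cells (exponentially growing, spun 5 min at 220 g, resuspended at 6×10^5 cells/mL) infected with HIV-1 RES056 (K103N + Y181C) at 100-300 CCID50, with serial 5-fold compound dilutions run in triplicate alongside mock-infected wells. Viability was read by MTT at 540 and 690 nm after 5 days, using the median OD of three wells. EC50 is the concentration giving 50% protection from viral cytopathic effect.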

Structures are written as SMILES. pEC50: −log10 of the molar value. Bounds are passed on as bounds.

`Cc1cc(C)c(Oc2cc(Nc3ccc(C#N)cc3)ncn2)c(C)c1`: the negative-log EC50 (pEC50) (usually the negative decadic logarithm of the EC50, by convention in mol/L) in series [1] is 7.31; in series [4], below 4.37; in series [7], below 4.37. Moreover, the selectivity ratio in series [2] worked out at 870. The entries for the “Ratio EC50” value in series [3] and in series [6] were 2 and 11, respectively. In addition, in series [5], the CC50 (in general, the concentration at which the toxic effect on the cells reaches its halfway point) at 120 h worked out at 42.2 µM.
As for `Cc1cc(C)c(Nc2cccc(Oc3c(C)cc(C)cc3C)c2)c(C)c1`, the pEC50 in series [1] and in series [4] was below 4.36 in each case. In series [2], the selectivity ratio was below 1. The CC50 at 120 h in series [5] was 43.6 µM.
On to `Cc1cc(C)c(Nc2cccc(Nc3ccc(C#N)cc3)c2)c(C)c1`, for which the figures for the pEC50 in series [1], in series [4] and in series [7] were 6.40, below 3.66 and below 3.66, respectively. Moreover, the selectivity ratio in series [2] is at least 552. In addition, the CC50 at 120 h in series [5] is at least 220 µM. Further, in series [6], the “Ratio EC50” value stood at 1.5.
Consider `Cc1ccnc2c1NC(=O)c1cccnc1N2C1CC1` [NEVIRAPINE], for which the pEC50 in series [1] is 7.01; in series [7], at most 5.12. Further, the selectivity ratio in series [2] was above 155. Besides, in series [5], the CC50 at 120 h is above 15 µM.
In the case of `Cc1cc(C)c(Nc2cc(Oc3c(C)cc(C#N)cc3C)ncn2)c(C)c1`, the values for the pEC50 in series [1], in series [4] and in series [7] were 5.28, below 4.43 and below 4.43, respectively. The selectivity ratio in series [2] is 7. For the same compound, the CC50 at 120 h in series [5] turned out to be 37.5 µM.
As to `Cc1cn([C@H]2C[C@H](N=[N+]=[N-])[C@@H](CO)O2)c(=O)[nH]c1=O` [ZIDOVUDINE], the pEC50 in series [1] is 8.10; in series [7] it was 8.22. Moreover, in series [2], the selectivity ratio was above 12000. The CC50 at 120 h in series [5] was above 93.6 µM.
Take `Cc1cc(C#N)cc(C)c1Oc1cc(Nc2ccc(C#N)cc2)ncn1`: the pEC50 in series [1] is 6.42; in series [4] it was below 3.53; in series [7], below 3.53. In series [2], the selectivity ratio is at least 740. Moreover, the CC50 at 120 h in series [5] is above 292 µM. In addition, the “Ratio EC50” value in series [6] worked out at 1.5.
As to `Cc1cc(C)c(Nc2cc(Oc3c(C)cc(C)cc3C)ncn2)c(C)c1`, the pEC50 in series [1], in series [4] and in series [7] was below 4.41 each time. Besides, in series [2], the selectivity ratio is below 1. Also, the CC50 at 120 h in series [5] was determined as 38.2 µM.
Take `Cc1cc(C)c(Oc2cccc(Nc3ccc(C#N)cc3)c2)c(C)c1`: the values for the pEC50 in series [1], in series [4] and in series [7] were 6.22, below 4.28 and below 4.28, respectively. The selectivity ratio in series [2] was found to be 65. Further, in series [5], the CC50 at 120 h was determined as 52.6 µM.
For the compound `Cc1cc(C#N)cc(C)c1Oc1nc(Nc2ccc(C#N)cc2)nc(N)c1Br` [ETRAVIRINE], the selectivity ratio in series [2] amounted to 12900. For the same compound, the pEC50 in series [4] is below 4.56.
As for `CC(C)Nc1cccnc1N1CCN(C(=O)c2cc3cc(NS(C)(=O)=O)ccc3[nH]2)CC1` [DELAVIRDINE], the pEC50 is 6.26 in series [1] and below 5.36 in series [7]. For the same compound, the selectivity ratio in series [2] is above 8. In addition, the CC50 at 120 h in series [5] was above 4.39 µM.
